Reference: ChEMBL document CHEMBL4152241, “Discovery of coumarin-dihydroquinazolinone analogs as niacin receptor 1 agonist with in-vivo anti-obesity efficacy” (Eur J Med Chem, 2018)
Activity calls are given as the source filed them. The rule behind the calls is not given here.

Columns and labels:
Mus musculus [1] = assay: Effect on LDL cholesterol level in high fat diet-induced obese C57BL/6J mouse model at 20 mg/kg, po for 6 weeks (reference value: 11.56 +/- 1.587 mg/dl); format: functional
Mus musculus [2] = assay: Effect on HDL cholesterol level in high fat diet-induced obese C57BL/6J mouse model at 20 mg/kg, po for 6 weeks (reference value: 57.8 +/- 3.385 mg/dl); format: functional
Mus musculus [3] = assay: Anti-obesity activity in high fat diet-induced obese C57BL/6J mouse model assessed as lean mass at 20 mg/kg, po for 6 weeks by NMR-MRI analysis (reference value: 25.58 +/- 0.6789 g); format: functional
Mus musculus [4] = assay: Anti-obesity activity in high fat diet-induced obese C57BL/6J mouse model assessed as reduction in body weight at 20 mg/kg, po for 6 weeks; format: functional
Procedure, shortened: (§1)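 Male C57BL/6J mice, 5-6 weeks old, 22-25 g, fed 60% fat diet to induce obesity. Dosed orally once at 20 mg/kg for six weeks; drug dissolved in DMSO, then mixed into 5% gum acacia in normal saline (working DMSO <5%). Controls were vehicle-treated HFD mice. Body weight was tracked, and fasting glucose was read by glucose meter after a 16 h fast; n=4-6.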

Mus musculus [5] = assay: Effect on total cholesterol level in high fat diet-induced obese C57BL/6J mouse model at 20 mg/kg, po for 6 weeks (reference value: 120.8 +/- 7.206 mg/dl); format: functional
Mus musculus [6] = assay: Effect on serum triglyceride level in high fat diet-induced obese C57BL/6J mouse model at 20 mg/kg, po for 6 weeks (reference value: 40.96 +/- 4.592 mg/dl); format: functional
Mus musculus [7] = assay: Anti-obesity activity in high fat diet-induced obese C57BL/6J mouse model assessed as plasma leptin level at 20 mg/kg, po for 6 weeks (reference value: 1751 +/- 325.4 pg/mg); format: functional
Mus musculus [8] = assay: Anti-obesity activity in high fat diet-induced obese C57BL/6J mouse model assessed as fat mass at 20 mg/kg, po for 6 weeks by NMR-MRI analysis (reference value: 16.52 +/- 1.154 g); format: functional
Mus musculus [9] = assay: Anti-obesity activity in high fat diet-induced obese C57BL/6J mouse model assessed as fasting glucose level at 20 mg/kg, po for 6 weeks (reference value: 93.17 +/- 5.793 mg/dL); format: functional; procedure, shortened: as §1
Mus musculus [10] = assay: Antiobesity activity in high fat diet-induced obese C57BL/6J mouse model assessed as improvement in glucose tolerance at 20 mg/kg, po measured post glucose challenge by intraperitoneal glucose tolerance test; format: functional, organism-based
Procedure, shortened: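 After six weeks of oral dosing (20 mg/kg) in HFD obese C57BL/6J mice, animals were fasted 16 h and baseline glucose was taken from the tail tip. Glucose 2 g/kg was given i.p., and blood glucose was measured at 15, 30, 60, 90 and 120 min. Mean ± SEM, 4-5 mice/group.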

Mus musculus [11] = assay: Anti-obesity activity in high fat diet-induced obese C57BL/6J mouse model assessed as reduction in body weight gain at 20 mg/kg, po for 6 weeks; format: functional, organism-based; procedure, shortened: as §1
Mus musculus [12] = assay: Anti-obesity activity in high fat diet-induced obese C57BL/6J mouse model assessed as decrease in fat mass at 10 mg/kg, po for 6 weeks by NMR-MRI analysis; format: functional, organism-based
Procedure, shortened: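 Male C57BL/6J mice, 5-6 weeks old (22-25 g), made obese on a 60% fat diet. Dosed orally for six weeks, dissolved in DMSO then mixed into 5% gum acacia in normal saline (working DMSO <5%), against HFD vehicle-treated mice. Total body fat compared at end of treatment, n=4-5/group, by one-way ANOVA with Newman-Keuls test.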

Mus musculus [13] = assay: Anti-obesity activity in high fat diet-induced obese C57BL/6J mouse model assessed as reduction in body weight gain at 10 mg/kg, po for 6 weeks; format: functional, organism-based
Procedure, shortened: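 High-fat (60% fat) diet-induced obese male C57BL/6J mice, started at 5-6 weeks old and 22-25 g. Oral dosing for six weeks from a DMSO stock diluted into 5% gum acacia/normal saline (working DMSO <5%), against HFD vehicle controls. Cumulative body weight gain tracked over treatment, n=4-5, analysed by two-way ANOVA.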

Structure (SMILES)	Activity (Mus musculus [1]) [mg/dL]	Activity (Mus musculus [2]) [mg/dL]	Activity (Mus musculus [3]) [g]	Activity (Mus musculus [4]) [g]	Activity (Mus musculus [5]) [mg/dL]	Activity (Mus musculus [6]) [mg/dL]	Activity (Mus musculus [7]) [pg/mg]	Activity (Mus musculus [8]) [g]	Activity (Mus musculus [9]) [mg/dL]	Activity (Mus musculus [10])	Activity (Mus musculus [11])	Activity (Mus musculus [12])	Activity (Mus musculus [13])
COc1ccc(-c2cc3cc(C4Nc5ccccc5C(=O)N4C)cc(C)c3oc2=O)cc1 (stereo not drawn)	10.4	45.92	23.16	0.72	95.6	36.97	807.6	13.01	63	inactive	Active		
C[C@H]1CNCCc2ccc(Cl)cc21												Active	Active
